NadD inh = NadD (S. aureus) enzyme inhibition; purified NadD enzyme, colorimetric absorbance read-out; inhibition, % at 20 µM; 0.78% of 360,000 active; AID 602399; in the data active = inhibition above about 26%
Scp-1 inhibitor = inhibitors of human Scp-1 phosphatase | inhibition, % at 20 µM | AID 493091 | 0.88% of 340,000 active | Recombinant Scp1, phosphopeptide, malachite green phosphate absorbance | Q9GZU7;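 active = inhibition above about 50% at 20 µM, limit read from the data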
Target sequence (Q9GZU7 76-261 limits assumed): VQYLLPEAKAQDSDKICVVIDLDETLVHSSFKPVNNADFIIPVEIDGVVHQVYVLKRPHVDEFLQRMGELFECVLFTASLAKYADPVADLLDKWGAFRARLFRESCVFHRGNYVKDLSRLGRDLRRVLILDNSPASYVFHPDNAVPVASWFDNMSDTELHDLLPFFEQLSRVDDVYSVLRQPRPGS
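System: truncated SCP-1 phosphatase (76-261aa); medium: Tris acetate buffer pH 5.5 with MgCl2 and Tween-20; incubation: 45 min room-temperature reaction, 5 min colour, 30 min stabiliser; compound: single 20 µM dose, 1% DMSO; reagent: Phosphorylated 17-residue peptide substrate; read-out: % inhibition at 20 µM; technique: colorimetric free-phosphate detection, absorbance 630 nm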
DNMT1 inh = DNMT1 (human) enzyme inhibition. P26358. inhibition (reported as % activation of signal), % at 10 µM. AID 588458. 0.83% of 360,000 active. DNMT1 molecular beacon, Hinp1I cleavage, fluorescence; in the data active = inhibition above about 50%
SUMO1 PPI mod = alters human SUMO1 binding to SIM partners; 0.33% of 360,000 active; SUMO1 binding to a labelled peptide, TR-FRET, 1 h; inhibition, % at 20 µM; AID 602429; in the data active = inhibition above about 37%
Target sequence (P63165 whole entry, looked up): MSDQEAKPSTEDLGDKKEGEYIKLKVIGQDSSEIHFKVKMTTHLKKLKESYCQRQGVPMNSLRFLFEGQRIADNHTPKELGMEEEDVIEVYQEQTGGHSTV
LMPTP block = blocks human LMPTP phosphatase | P24666 | AID 651560 | inhibition, % at 20 µM | recombinant LMPTP-A, OMFP fluorogenic substrate, fluorescence intensity | 0.22% of 360,000 active;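 active = compounds that cut the enzyme signal by at least half of the control window in the single-dose screen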
Target sequence (P24666 whole entry, looked up): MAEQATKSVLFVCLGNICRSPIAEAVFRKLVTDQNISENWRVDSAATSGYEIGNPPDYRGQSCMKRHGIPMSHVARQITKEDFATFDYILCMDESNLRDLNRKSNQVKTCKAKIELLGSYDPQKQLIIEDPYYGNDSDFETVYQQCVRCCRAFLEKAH
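Test system: LMPTP-A phosphatase enzyme. Amount: LMPTP-A at 0.625 nM final in the reaction. Reagent: OMFP substrate, 400 µM final. Times: 50 min at room temperature. Signal: endpoint fluorescence intensity from OMFP dephosphorylation. Read-out basis: % inhibition. Benchmarks: no-enzyme and uninhibited controls.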
STEP block = blocks human striatal-enriched tyrosine phosphatase. recombinant STEP, OMFP fluorogenic substrate, fluorescence. 0.25% of 360,000 active. inhibition, % at 20 µM. P54829;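 active = inhibition at 20 µM, scaled per plate between control wells, above about 37%, limit read from the data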
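material = STEP tyrosine phosphatase | reagent = fluorogenic phosphatase substrate OMFP at 25 µM final | doses = single compound dose of 20 µM, 1% DMSO final | schedule = 20 min reaction, room temperature, in the dark | measured by = fluorescence, 480/540 nm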
Each line names hits and unclear results; the compound was inactive in the other large screens. A selection: hits, their analogues and other compounds. The true share with any hit is near 2.4%.

N#Cc1c(/N=C/c2c(O)n(Cc3ccco3)c(=O)[nH]c2=O)sc2c1CCCC2	DNMT1 inh 67
O=C1C(=O)c2ccccc2-c2ccccc21	DNMT1 inh 105, LMPTP block 51, STEP block 36
O=C1NC(=O)C(=Cc2ccc(-c3ccc(F)cc3O)o2)C(=O)N1	Scp-1 inhibitor 95
O=C1NC(=O)C(=Cc2ccc(-c3ccc(S(=O)(=O)N4CCOCC4)cc3)o2)C(=O)N1	none
CCOc1ccc(N2C(=O)NC(=O)/C(=C\c3ccc(N4CCCCC4)o3)C2=O)cc1	none
CCOC(=O)[C@]1(C#N)[C@@H]2C=CC(C(C)=O)=CN2[C@@H](C(N)=O)[C@@H]1c1ccsc1	SUMO1 PPI mod 67
C=CCn1c(O)c(C=NCCN2CCOCC2)c(=O)[nH]c1=S	none
CC(C)(C)n1c(O)c(C=Nc2ccc3c(c2)CCC3)c(=O)[nH]c1=O	none
COC(=O)C1=C(c2ccc(OCc3ccccc3)cc2)C[C@@H]2CC[C@H]1N2C(=O)NCc1cccc(OC)c1	none
Clc1ccc(COC(Cn2ccnc2)c2ccc(Cl)cc2Cl)cc1 (configuration not stated)	none
CCCNC(=O)N1[C@H]2CC[C@@H]1C(C(=O)OC)=C(c1c(C)noc1C)C2	none
C=CCOC(=O)C1C(C(=O)O)C2(Cl)C(Cl)=C(Cl)C1(Cl)C2(Cl)Cl (configuration not stated)	none
CC(C)CNc1c2c(nc3ccccc13)CCC2	SUMO1 PPI mod 39
CC1Oc2cc3c(-c4c(O)cc(O)c5c(O)c6c(cc45)OC(C)C(C)C6=O)c(O)cc(O)c3c(O)c2C(=O)C1C (configuration not stated)	NadD inh 36, DNMT1 inh 60, SUMO1 PPI mod 43
CN1CCC(N(C)c2ccc(C(N)=O)cc2[N+](=O)[O-])CC1	none
Cc1nc2ccccc2c(=O)n1-c1cccc([N+](=O)[O-])c1	none
O=C(O)C1C(C(=O)O)C2(Cl)C(Cl)=C(Cl)C1(Cl)C2(Cl)Cl (configuration not stated)	LMPTP block 65
Cn1c(O)c(C=NCCN2CCOCC2)c(=O)[nH]c1=S	none
Cc1ccc(N2C(=O)NC(=O)/C(=C\c3cc(C)n(-c4cc(C(=O)O)cc(C(=O)O)c4)c3C)C2=O)cc1	Scp-1 inhibitor 51
CN(C)C1C(=O)C(C(N)=O)=C(O)C2(O)C(=O)C3=C(O)c4c(O)cccc4C(C)(O)C3C(O)C12 (configuration not stated)	DNMT1 inh 53, LMPTP block 52
O=c1c2ccccc2nc(-c2ccccc2)n1-c1ccccc1	none
Cc1nc2c(=O)n(C)c(=O)nc-2n(C)n1	DNMT1 inh 128, LMPTP block 73, STEP block 79
CCS(=O)(=O)Nc1cccc(C(=C2CCCCC2)c2cnc[nH]2)c1	none
Nc1ccnn1C1CCNCC1	none
COc1cc(/C=C2\C[C@H]3[C@@H]4CC=C5C[C@@H](N6CCCC6)CC[C@]5(C)[C@H]4CC[C@]3(C)[C@H]2O)cc(OC)c1OC	none
CCOc1ccc(N2C(=O)/C(=C/c3ccc(C)o3)C(=O)NC2=S)cc1	DNMT1 inh 50
COC(=O)C1=C(c2ccc(F)cc2OCc2ccccc2)C[C@@H]2CC[C@H]1N2C(=O)N1CCC(O)(c2ccc(Cl)cc2)CC1	none
O=C(O)CCC(=O)NCCC1=c2ccccc2=N/C1=C\c1c(O)n(Cc2ccc(F)cc2)c(=S)[nH]c1=O	Scp-1 inhibitor 92
O=C1NC(=S)N(c2ccc(F)cc2)C(=O)/C1=C\c1ccoc1	NadD inh 32, Scp-1 inhibitor 74, DNMT1 inh 85, SUMO1 PPI mod 75, STEP block 42
COc1ccc(OC)c(N2C(=O)NC(=O)/C(=C/c3ccc([N+](=O)[O-])s3)C2=O)c1	SUMO1 PPI mod 47
O=c1[nH]c(=S)n(Cc2ccco2)c(O)c1C=NCc1cccs1	LMPTP block 65
COc1ccc(P2(=O)Nc3ccccc3N2)cc1	Scp-1 inhibitor 55
O=C1NC(=O)N(CCc2ccc(F)cc2)C(=O)/C1=C\C=C\c1ccccc1	NadD inh 36
CN1CCC(n2nccc2N)CC1	SUMO1 PPI mod 43
CC(C)CCNC(=O)c1c(N)n(Cc2ccc3c(c2)OCO3)c2nc3ccccc3nc12	none
CCCCn1c(O)c(/C=C/C=Nc2ccccc2)c(=O)[nH]c1=O	none
COc1ccc(OC)c(N2C(=O)/C(=C/c3ccco3)C(=O)NC2=S)c1	Scp-1 inhibitor 89 (no result: NadD inh, DNMT1 inh, SUMO1 PPI mod, LMPTP block, STEP block)
O=C1C(=O)c2cccc3cccc1c23	none
Clc1ccc(C(c2ccc(Cl)cc2)n2cc[n+](CC(OCc3ccc(Cl)cc3Cl)c3ccc(Cl)cc3Cl)c2)cc1 (configuration not stated)	NadD inh 80, SUMO1 PPI mod 80
Nc1c(C(=O)NC2CCCC2)c2nc3ccccc3nc2n1CC1CCCO1 (configuration not stated)	SUMO1 PPI mod 41
COc1ccc(C2=CC(c3ccc4c(c3)OCO4)c3c(c4ccccc4oc3=O)O2)cc1OC (configuration not stated)	none
O=C1NC(=O)C(=Cc2ccc(Sc3ccccc3)o2)C(=O)N1	none
O=C1NC(=O)C(=Cc2ccc(-c3ccc(Cl)cc3)o2)C(=O)N1	NadD inh 39
O=C1NC(=O)C(=Cc2ccco2)C(=O)N1	DNMT1 inh 82, STEP block 50
O=c1c2ccccc2[se]n1-c1ccccc1	Scp-1 inhibitor 101
C=Cc1cc(OC)c2c(c1)c(=O)oc1c2cc(OC)c2c(O)ccc(C3OC(C)C(O)C(C)(O)C3O)c21 (configuration not stated)	Scp-1 inhibitor 81, DNMT1 inh 62, SUMO1 PPI mod 48
COc1cc(CC(=O)N2C[C@H]3C[C@@H](C2)c2cccc(=O)n2C3)cc(OC)c1OC	none
O=C(N/N=C/c1c(O)n(Cc2ccc(F)cc2)c(=O)[nH]c1=O)c1ccccc1	none
O=C1NC(=O)N(c2ccc(Cl)cc2)C(=O)/C1=C\c1ccc(Sc2nc3ccccc3[nH]2)o1	NadD inh 55
CC(C)CNC(=O)c1c(N)n(Cc2ccc3c(c2)OCO3)c2nc3ccccc3nc12	SUMO1 PPI mod 46
CC(C)OC1CCCC(O)C1CC(=O)O (configuration not stated)	none
COc1ccc(CNC(=O)CCC(=O)N2C[C@H]3C[C@H](C2)c2cccc(=O)n2C3)cc1	none
CNc1ccc2oc(C[C@H]3O[C@@]4(CC[C@H]3C)O[C@H]([C@H](C)C(=O)c3ccc[nH]3)[C@H](C)C[C@H]4C)nc2c1C(=O)O	NadD inh 59
N#CC(C#N)=NNc1ccc(S(N)(=O)=O)cc1	NadD inh 41, LMPTP block 57
